Screens: PubChem, several laboratories
Arr AP2 block: inhibitors of beta-arrestin/AP2 binding, primary screen, biochemical, GPCR trafficking, flow cytometry. beta-arrestin 1 C-terminal peptide binding to AP2 beta2-adaptin appendage (human). FITC-arrestin peptide / GST-AP2 beads; AP2 beta2 appendage carries R879A mutation. inhibition, % at 10 µM. actives 0.31% (n = 340,000). AID 504490, 2011;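 active = inhibition above a set limit, near 3 SD of compounds lacking own fluorescence, cut at about 54% in these data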;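 note: plate controls were DMSO wells for no effect and 5 µM unlabelled arrestin peptide for full effect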
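Assay system: GST-AP2 R879A bound to glutathione beads, E. coli-expressed; Medium: PBS with 0.05% Tween 20 and 0.1% BSA; Also added: fluorescein-tagged arrestin peptide at 50 nM final; Timing: 12 min plus 1 h, RT; Measured by: flow cytometry, FL1 (488/535 nm); Evaluation: percent drop in bead-associated FITC signal.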
Rin1 Abl inh: inhibitors of Rin1-Abl protein binding, primary screen, biochemical, TR-FRET | inhibition, % at 7.35 µM | actives 0.4% (n = 360,000) | AID 588664, 2011; in the data active = inhibition above about 5%, passing the limit was not always enough
SKN-1 block: suppressors of acrylamide-induced Pgst-4::GFP reporter in worms, primary screen, SKN-1 inhibitor project, whole organism, uHTS, GFP/RFP fluorescence ratio, strain VP596; C. elegans VP596 Pgst-4::GFP/RFP ratio, 24 h; inhibition, % at 21.8 µM; AID 624304, 2012; actives 0.49% (n = 360,000);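 active = interference check ratio from 0.5 to 1.5 plus GFP to RFP signal ratio inhibition reaching or exceeding a fixed threshold, cut at about 30% in these data, passing the limit was not always enough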
Tb MetRS inh: T. brucei MetRS inhibitors, primary screen, biochemical, luminescence. methionyl-tRNA synthetase (Trypanosoma brucei brucei). purified T. brucei MetRS, ATP depletion, Kinase-Glo luminescence. inhibition, % at 11.9 µM. actives 0.4% (n = 360,000);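 active = inhibition above a per-plate cutoff of the control wells' mean inhibition plus 3 SD, cut at about 5.5% in these data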;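 note: 0% = DMSO wells median and 100% = median of wells with control inhibitor compound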
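Material – parasite MetRS enzyme · Medium – HEPES-MgCl2-KCl buffer plus DTT, spermine, BSA, pyrophosphatase · Reagent – ATP, methionine and E. coli bulk tRNA substrates · Times – 15 min enzyme-compound preincubation, 2 h reaction, 10 min detection, 25 °C · Measured by – luminescence of leftover ATP · Evaluation – percent inhibition relative to median high and low control wells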
MT1-MMP act inh: blockers of MT1-MMP proenzyme processing, primary screen, HT1080 RFP-PRO-GFP cells, GFP/RFP fluorescence; actives 0.061% (n = 360,000); Matrix metalloproteinase-14 (Homo sapiens), P50281; GFP/RFP ratio fluorescence, overnight; percent of plate control window, DMSO zero; GFP/RFP ratio change, % at 20 µM;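 active = GFP/RFP ratio change of at least 30% with cell ATP level not reduced by more than half and red fluorescence within 50% of control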
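Compound: 20 µM single dose, 1% DMSO / System: HT1080 RFP-PRO-GFP cells / Controls: DMSO and RFP-L50D-GFP cell wells / Read-out basis: GFP/RFP fluorescence ratio / Schedule: overnight compound exposure at 37 °C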
TbMetRS confirm: T. brucei MetRS inhibitors, confirmation, biochemical, luminescence; actives 93% (n = 1,400); T. brucei MetRS enzyme, luminescence (ATP depletion); shares compounds with Tb MetRS inh; inhibition, % at 11.9 µM; in the data active = inhibition above about 7%
Jurkat cytotox: Jurkat T cell cytotoxicity, cytotoxicity control for T. brucei MetRS inhibitor project, luminescence, high throughput; shares compounds with Tb MetRS inh; Jurkat cells viability, ATP luminescence; inhibition, % at 8.3 µM; actives 12% (n = 1,400); AID 624413, 2012; in the data active = inhibition above about 15%;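 note: 0% = vehicle and 100% = reference inhibitor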
TbMetRS FP orth: T. brucei MetRS inhibitors, orthogonal assay for T. brucei MetRS inhibitor project, biochemical, fluorescence polarization; shares compounds with Tb MetRS inh; purified T. brucei MetRS; inhibition, % at 11.9 µM; actives 44% (n = 1,400); AID 651607, 2012; in the data active = inhibition above about 17%;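 note: 0% = vehicle wells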
Starred values were filed as active, the others as inactive; x = no result shown. Hits are enriched below; roughly 1.6% of the tested compounds scored in any of these assays.

SMILES | Arr AP2 block | Rin1 Abl inh | SKN-1 block | Tb MetRS inh | MT1-MMP act inh | TbMetRS confirm | Jurkat cytotox | TbMetRS FP orth
CN1CCN(c2cc(CNC[C@H]3O[C@@H](n4cnc5c(=O)[nH]c(N)nc54)[C@H](O)[C@@H]3O)ccc2F)CC1 | x | 1 | 10 | 0 | 2 | x | x | x
CCCNC(=O)C1(C)CCN(Cc2ccc(OCc3ccccc3)cc2)C1 (stereo not given) | x | -1 | 1 | 0 | 5 | x | x | x
CC1=NN(c2ccc(F)cc2)C(=O)C1C(c1cccc(O)c1)c1c(C)[nH]n(-c2ccc(F)cc2)c1=O (stereo not given) | 29 | 5 | 27 | 19* | 6 | 3 | -6 | 2
O=C(Nc1cc(Cl)ccc1F)c1ccc(-n2cncn2)c([N+](=O)[O-])c1 | 17 | 1 | 9 | 22* | 3 | 58* | -2 | 21*
Cn1nnc(NCc2cc(Br)ccc2OCc2cccs2)n1 | -1 | 0 | 3 | 20* | 6 | 28* | 3 | 13
CNc1cc(-c2cccc(C(=O)N3CCOCC3)c2)ncn1 | x | 0 | 8 | 0 | 5 | x | x | x
CCNC(=S)NNC(=O)c1ccc(S(=O)(=O)NCc2ccco2)cc1 | -1 | 5 | -7 | 6.2* | 2 | 25* | 6 | 12
C/C(CC(=O)Nc1ccc(Cl)c(C(F)(F)F)c1)=N\NC(=O)c1cccc(O)c1 | 3 | -1 | 5 | 0 | 7 | x | x | x
Clc1ccccc1Cn1nnc2c(NCCN3CCOCC3)ncnc21 | 2 | -2 | 2 | 0 | 4 | x | x | x
CCOC(=O)CSc1ccc(-c2nc3ccccc3[nH]2)cn1 | -1 | 2 | 18 | 9.2* | -7 | 19* | 9 | 11
CCN1C(=N)N(c2ccccc2)C(=O)C(CC)(CC)C1=O | 0 | 1 | 4 | 0 | 5 | x | x | x
O=C(CSc1ncn(-c2ccccc2)n1)N1CCc2ccccc21 | -7 | -3 | 6 | 0 | -4 | x | x | x
CC1(C)Cc2c(C#N)c(OCC(=O)c3ccc(Cl)cc3)nc(-c3ccco3)c2CO1 | 0 | 0 | 14 | -1 | -2 | x | x | x
O=C(CCCn1c(=S)[nH]c2cc3c(cc2c1=O)OCO3)N1CCN(c2ccccc2)CC1 | -11 | 2 | 7 | 0 | 4 | x | x | x
COc1ccc(-c2noc([C@@H]3O[C@H](CO)[C@H](O)[C@H](O)[C@H]3O)n2)cc1OC | x | 4 | -4 | 7.5* | 0 | 3 | -7 | 6
CC(=O)C1=C(O)CCCC1=NCc1nc2ccccc2[nH]1 | -1 | -1 | 3 | 6.2* | -2 | 12* | -6 | 9
O=[N+]([O-])c1ccc(CN2CCN(Cc3c[nH]c4ccccc34)CC2)cc1 | 3 | 4 | 3 | 6.2* | 1 | 19* | 10 | 6
CN1CCCN(C(=O)/C=C/c2ccc(Cl)cc2Cl)CC1 | 23 | -2 | 3 | 8.0* | 4 | 17* | -6 | 1
O=C(C1=C[C@@H](c2ccc(Br)cc2)C[C@@H](OCCCCO)O1)N1CCN(Cc2ccc3c(c2)OCO3)CC1 | -6 | -2 | -1 | 9.0* | 0 | 31* | 5 | 9
CN1CCc2c(sc3c2C(=O)NC(c2ccccn2)N3)C1 (stereo not given) | 12 | 0 | 55 | -1 | -4 | x | x | x
CCO[C@H]1OC(C(=O)NCc2nc3ccccc3[nH]2)=C[C@@H](C2CCCCC2)[C@@H]1CCCO | 9 | 3 | 16 | 4 | 3 | x | x | x
C=CCOc1c(Br)cc(C2C3=C(CCCC3=O)N(C)C3=C2C(=O)CCC3)cc1OCC | -2 | -3 | 1 | 9.5* | 3 | 16* | -7 | 10
Cc1cccc2sc(=S)[nH]c12 | x | 1 | 4 | -1 | 1 | x | x | x
O=C(/C=C/c1ccccc1)c1c[nH]c2ccccc12 | 0 | 0 | 5 | 5 | -2 | x | x | x
O=C(c1ccc(Cl)c(Cl)c1)N1CCC(=O)N([C@H](COCc2cccc(C(F)(F)F)c2)Cc2ccccc2)CC1 | x | x | 1 | 0 | -2 | x | x | x
SMILES | Arr AP2 block | Rin1 Abl inh | SKN-1 block | Tb MetRS inh | MT1-MMP act inh | TbMetRS confirm | Jurkat cytotox | TbMetRS FP orth
Clc1ccc(CN2CCC(c3nc4ccc(Cl)cc4[nH]3)CC2)cc1 | 20 | -1 | 6 | 8.4* | -10 | 17* | 21* | 0
O=C(CCSc1ccc(Br)cc1)Nc1cccnc1 | -9 | -1 | 6 | 6.4* | 6 | 11* | -3 | 4
O=C(Nc1ccc(F)cc1)N[C@H]1CC[C@H](CCNS(=O)(=O)c2cccc(Cl)c2)O[C@@H]1CO | x | x | 5 | 0 | 1 | x | x | x
COc1cccc(NC(=O)CN(C)C(=O)CCNS(=O)(=O)c2ccc(C)cc2)c1 | 7 | 1 | -1 | 0 | 0 | x | x | x
O=C(C=Cc1ccccc1)c1c[nH]c2ccccc2c1=O | -2 | -2 | 8 | 37* | -7 | 78* | 93* | 56*
CN(C)c1ccc(C(C(=O)NCC2CCCO2)N(C(=O)c2snc(C(N)=O)c2N)c2ccc3c(c2)OCO3)cc1 (stereo not given) | 3 | 0 | 22 | 0 | -4 | x | x | x
CSCC[C@H](NC(=O)COc1ccc(Cl)cc1Cl)c1nc2ccccc2[nH]1 | 12 | -1 | 13 | 12* | -1 | 24* | 5 | 11
Cc1ccccc1-n1cc(-c2ccc(Br)cc2)nc1SCC(N)=O | 9 | -1 | -21 | 29* | 2 | 39* | 6 | 23*
Cc1ccc2nc(C3CCCN(C(=O)NCc4ccccc4)C3)[nH]c2c1 (stereo not given) | -4 | -5 | -17 | 15* | -4 | 23* | -3 | 9
